“Also recorded” adds a separate entry of the source.
How the values were obtained:
ROCK I = conditions: cited from earlier work
[1] = tested on: patients with solid tumors; test: First-in-human phase I dose escalation: safety and tolerability; type: in vivo
In short: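 The design was a rolling-six dose escalation across 5–300 mg in 8 cohorts, starting with a single run-in dose 7 days before cycle 1. Dosing was oral, Mon-Wed-Fri, in 28-day cycles. An added cohort escalated within each patient: one week at 120 mg, then 180 mg, then 240 mg during cycle 1. Toxicity was assessed weekly. Patients with hypertension on medication or abnormal fasting glucose were excluded.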

AKT1 = conditions: cited from earlier work
[2] = tested on: p-GSK3β in platelet-rich plasma; test: p-GSK3β; type: in vivo, human
In short: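 Blood was sampled at baseline and at 2, 6, 24 and 48 h after the run-in dose and after the cycle 2, day 1 dose. Platelet-rich plasma was prepared, and GSK3β Ser9 phosphorylation was measured by MSD electrochemiluminescent immunoassay. Results were expressed as percent of baseline, normalized to total GSK3β, and compared with predose by Dunnett's test.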

ROCK 2 = conditions: cited from earlier work
p-MLC2 in tumor biopsies = test: p-MLC2 in paired tumor biopsies by immunohistochemistry; type: in vivo, human; conditions: 180 mg dose level, 5 paired biopsies
In short: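 Fresh tumor biopsies were taken before and after treatment at 180 mg. Four-μm sections were heated at 60 °C for 20 min and retrieved in Tris pH 9 at 110 °C for 6 min. Staining used primary antibody 40 min at RT, biotinylated secondary 1:200, ABC-HRP amplification, VIP substrate and hematoxylin counterstain. Positive-cell detection used intensity scores 0–3, with a random-trees classifier separating tumor from stroma.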

advanced solid tumors = test: Clinical efficacy; type: in vivo, human; conditions: all dose levels
In short: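 Patients with metastatic solid tumors who had already received standard-of-care treatment took oral test compound three days a week (Mon-Wed-Fri) in 28-day cycles. Cohorts received flat doses from 5 to 300 mg, and one further cohort used intra-patient escalation from 120 to 180 to 240 mg.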

AKT3 = conditions: cited from earlier work
AKT2 = conditions: cited from earlier work
[3] = tested on: p-cofilin in tumor biopsies; test: p-cofilin in pre- and post-treatment tumor biopsies, Protein Simple WES assay; type: in vivo, human; conditions: 8 pre- and post-treatment biopsies
In short: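 Tumor biopsies were taken pre-dose and 24 h post-dose (cycle 1 day 15 or cycle 2 day 1) at 180 mg given thrice weekly. Phospho- and total cofilin were measured by capillary immunoassay (WES), normalized to GAPDH, and quantified as the area under the chemiluminescence peak. Phospho-cofilin was expressed as percent of pre-dose level.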

[4] = type: in vivo; conditions: human, plasma, oral
[5] = Cohort 9 120-180-240 mg (n=7), grade 1

## NC[C@@](O)(c1ccc(Cl)cc1)c1ccc(-c2cn[nH]c2)cc1 [AT13148]
ROCK I
  IC50: 6 nM
[1]; 180 mg
  dose-limiting toxicity: skin rash; also recorded: maculopapular rash
[1]; 240 mg
  dose-limiting toxicities: pneumonitis and elevated liver enzymes; also recorded: elevated transaminases and pneumonitis
[1]; 300 mg
  dose-limiting toxicity: hypotension
[1]; 5 - 300 mg
  most common (treatment related) side effects: fatigue, nausea, headaches and hypotension; also recorded: hypotension, nausea, headache and fatigue
[1]; Cohort 1 5 mg (n=4), grade 1
  Anorexia, No. subjects: 1
  Nausea, No. subjects: 1
[1]; Cohort 1 5 mg (n=4), grade 2
  Fatigue, No. subjects: 1
[1]; Cohort 2 10 mg (n=5), grade 1
  Hypotension, No. subjects: 1
[1]; Cohort 8 300 mg (n=5), grade 1
  Flushing, No. subjects: 1
  Headache, No. subjects: 3
  Nausea, No. subjects: 2
  Vomiting, No. subjects: 1
[1]; [5]
  Anorexia, No. subjects: 2
  Diarrhea, No. subjects: 2
  Fatigue, No. subjects: 2
  Hypotension, No. subjects: 2
  Nausea, No. subjects: 4
  Vomiting, No. subjects: 1
[1]; Cohort 9 120-180-240 mg (n=7), grade 2
  Fatigue, No. subjects: 2
[1]; Cohort 9 intra-patient dose escalation 120-180-240 mg
  DLTs reported: two DLTs (grade 3 pneumonitis at 240 mg and grade 3 rash at 180 mg)
[1]; all cohorts (n = 51)
  Anorexia, Total No. subjects: 7 (13.7%)
  Diarrhea, Total No. subjects: 7 (13.7%)
  Fatigue, Total No. subjects: 9 (17.6%)
  Flushing, Total No. subjects: 6 (11.8%)
  Headache, Total No. subjects: 12 (23.5%)
  Hypotension, Total No. subjects: 20 (39.2%)
  Nausea, Total No. subjects: 15 (29.4%)
  Vomiting, Total No. subjects: 7 (13.7%)
[1]; dose doubling from 5 - 160 mg
  dose-limiting toxicities: no dose-limiting toxicities reported
[1]; in vivo
  time of occurrence of hypotension after dosing: ≤ 8 h
[1]; orally on days 1, 3 and 5 of each week, 28-day cycles
  maximally tolerated dose: 180 mg
AKT1
  IC50: 38 nM
[2]; 300 mg, 2 - 6 hrs (legend: 2 - 24 hrs) after treatment, Dunnett's test
  change of p-GSK3β levels in platelet-rich plasma vs predose: statistically significant reduction; also recorded: reduced; also recorded: transient reduction
[2]; doses lower than 300 mg
  change of p-GSK3β levels in platelet-rich plasma vs predose: not significant
ROCK 2
  IC50: 4 nM
p-MLC2 in tumor biopsies
  paired biopsies with reduction of p-MLC2 (H scores) post-treatment: 1/5
Advanced solid tumors
  tumor response: No complete or partial responses; also recorded: no clinical responses
AKT3
  IC50: 50 nM
AKT2
  IC50: 402 nM
[3]; 180 mg dose level
  post-treatment biopsies showing a reduction of p-cofilin: 5/8
[3]; 180 mg thrice a week
  post-treatment biopsies with ≥50% (>50%) reduction of p-cofilin: 3/8
[4]
  half-life: 14.4 to 32.2 h
[4]; 180 mg
  AUC: 13.4 µM·h
  Cmax: 383 nM

— publication PMC7611345 (Clinical cancer research : an official journal of the …, 2020)
